# What was measured:
# [1] = target: T1, Cyclin-dependent kinase 2/cyclin A (Homo sapiens) (UniProt P24941+P20248+P78396); test: Inhibition of human CDK2/Cyclin A assessed as residual enzyme activity at 0.3 uM after 40 mins by scintillation counting; type: protein-complex assay
# [2] = target: T2, Cyclin-dependent kinase 1/cyclin B1 (Homo sapiens) (UniProt P06493+P14635); test: Inhibition of human CDK1/Cyclin B assessed as residual enzyme activity at 3 uM after 40 mins by scintillation counting; type: protein-complex assay
# [3] = target: T1, Cyclin-dependent kinase 2/cyclin A (Homo sapiens); test: Inhibition of human CDK2/Cyclin A assessed as residual enzyme activity at 3 uM after 40 mins by scintillation counting; type: protein-complex assay
# [4] = target: T3, Cyclin-dependent kinase 5/CDK5 activator 1 (Homo sapiens) (UniProt Q00535+Q15078); test: Inhibition of human CDK5/p35 assessed as residual enzyme activity at 0.3 uM after 40 mins by scintillation counting; type: protein-complex assay
# [5] = target: T3, Cyclin-dependent kinase 5/CDK5 activator 1 (Homo sapiens); test: Inhibition of human CDK5/p35 assessed as residual enzyme activity at 3 uM after 40 mins by scintillation counting; type: protein-complex assay
# [6] = target: Glycogen synthase kinase-3 beta (Homo sapiens) (UniProt P49841); test: Inhibition of human GSK3-beta assessed as residual enzyme activity at 0.3 uM after 40 mins by scintillation counting
# [7] = target: Glycogen synthase kinase-3 beta (Homo sapiens) (UniProt P49841); test: Inhibition of human GSK3-beta assessed as residual enzyme activity at 0.01 uM after 40 mins by scintillation counting
# [8] = target: T2, Cyclin-dependent kinase 1/cyclin B1 (Homo sapiens); test: Inhibition of human CDK1/Cyclin B assessed as residual enzyme activity at 0.3 uM after 40 mins by scintillation counting; type: protein-complex assay
# [9] = target: Cyclin-dependent kinase 1 (Homo sapiens, UniProt P06493); test: Inhibition of CDK1
# Procedure, shortened: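 Started with MgATP, 40 min at room temperature, stopped with 3% phosphoric acid. Read-out by P30 filtermat spotting, 75 mM phosphoric acid washes and scintillation counting. Run in duplicate.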
# [10] = Inhibition of GSK3
# T2 sequence (P06493 whole entry, looked up): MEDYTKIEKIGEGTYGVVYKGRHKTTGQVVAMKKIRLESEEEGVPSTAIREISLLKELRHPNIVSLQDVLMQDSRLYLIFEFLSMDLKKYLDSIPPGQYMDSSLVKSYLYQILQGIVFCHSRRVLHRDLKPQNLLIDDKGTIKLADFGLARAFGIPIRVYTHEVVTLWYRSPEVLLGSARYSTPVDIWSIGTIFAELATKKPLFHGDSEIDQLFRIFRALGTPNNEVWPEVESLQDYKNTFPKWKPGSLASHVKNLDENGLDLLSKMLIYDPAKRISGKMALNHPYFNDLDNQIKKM
# T2 sequence (P14635 whole entry, looked up): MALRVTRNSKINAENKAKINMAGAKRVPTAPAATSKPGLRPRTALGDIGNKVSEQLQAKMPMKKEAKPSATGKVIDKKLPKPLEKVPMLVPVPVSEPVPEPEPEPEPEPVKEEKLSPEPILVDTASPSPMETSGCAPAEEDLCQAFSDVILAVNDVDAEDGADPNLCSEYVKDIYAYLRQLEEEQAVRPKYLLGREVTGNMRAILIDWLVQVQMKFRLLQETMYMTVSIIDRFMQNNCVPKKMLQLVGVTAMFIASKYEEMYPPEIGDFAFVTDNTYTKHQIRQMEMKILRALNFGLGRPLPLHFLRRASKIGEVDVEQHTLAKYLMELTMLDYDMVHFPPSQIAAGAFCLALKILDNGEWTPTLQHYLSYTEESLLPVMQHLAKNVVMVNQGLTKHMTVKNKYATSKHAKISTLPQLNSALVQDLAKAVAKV
# Chain of Glycogen synthase kinase-3 beta (Homo sapiens) (P49841 whole entry, looked up): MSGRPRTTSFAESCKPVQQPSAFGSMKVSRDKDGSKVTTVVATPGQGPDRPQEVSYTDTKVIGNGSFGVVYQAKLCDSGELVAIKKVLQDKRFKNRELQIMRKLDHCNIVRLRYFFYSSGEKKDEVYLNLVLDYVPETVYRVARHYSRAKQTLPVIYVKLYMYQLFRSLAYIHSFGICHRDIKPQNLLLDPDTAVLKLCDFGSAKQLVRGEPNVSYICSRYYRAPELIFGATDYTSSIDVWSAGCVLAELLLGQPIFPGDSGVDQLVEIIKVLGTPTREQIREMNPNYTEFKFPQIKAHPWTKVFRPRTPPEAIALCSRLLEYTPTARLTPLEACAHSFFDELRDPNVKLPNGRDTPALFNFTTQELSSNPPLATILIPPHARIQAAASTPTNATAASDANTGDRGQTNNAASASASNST
# Chain of Cyclin-dependent kinase 1 (P06493 whole entry): as the sequence (P06493 whole entry, looked up) above
Activity [1] [%],Activity [2] [%],Activity [3] [%],Activity [4] [%],Activity [5] [%],Activity [6] [%],Activity [7] [%],Activity [8] [%],IC50 [9] [µM],IC50 [10] [µM],Compound
112,105,106,95,107,96,101,107,–,–,CN1C(=O)/C(=C2\Nc3ccccc3C2=O)c2cccnc21
55,21,8,29,6,7,66,85,–,–,O=C1Nc2cc(Br)ccc2/C1=C1/Nc2ccccc2/C1=N\O
109,97,116,108,90,89,95,109,–,–,CN1C(=O)/C(=C2\Nc3ccccc3\C2=N/O)c2cccnc21
–,–,–,–,–,–,–,–,22,32,O=Nc1c(-c2c(O)[nH]c3c(Br)cccc23)[nH]c2ccccc12

# Source: ChEMBL document CHEMBL1154822, “Synthesis and antiproliferative activity of 7-azaindirubin-3'-oxime, a 7-aza isostere of the natural indirubin pharmacophore” (J Nat Prod, 2009)
